Results on one compound are retold here after ChEMBL document CHEMBL4028857, “Anchimerically Activated ProTides as Inhibitors of Cap-Dependent Translation and Inducers of Chemosensitization in Mantle Cell Lymphoma” (J Med Chem, 2017).

Calls of active or inactive are those of the source. No cut-off for these calls is given here.

Data set [1] deals with Mino. The data set can be described thus: Antiproliferative activity against human Mino cells at 100 uM preincubated for 48 hrs followed by thymidine addition measure after 16 hrs by Thymidine incorporation assay. It is filed as functional, cell-based. The essentials: (§1)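 MCL lines treated 48 h with compound re-added daily, alone or with co-drug (ibrutinib 25 µM where used), then thymidine added for a further 16 h; proliferation read as thymidine incorporation.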

The nature of data set [2]: Half life in HEPES buffer at 80 uM at pH 2 by RP-HPLC analysis. It is filed as physicochemical. The essentials: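 Compound at 80 µM in 20 mM HEPES (pH 7.2 or 2.0) incubated at 37 °C; aliquots analyzed by RP-HPLC at 0, 1, 4, 6, 12, 18 and 24 h to follow methylthioalkyl deprotection and derive half-life.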
The target in data set [3] is T1, Adenosine 5'-monophosphoramidase HINT1 (Homo sapiens, UniProt P49773). The data set can be described thus: Prodrug activation in human Mino cells assessed as Hint1 mediated 2-amino-7-(2-(4-chlorophenoxy)ethyl)-9-((2R,3R,4S,5R)-3,4-dihydroxy-5-(phosphonooxymethyl)tetrahydrofuran-2-yl)-6-oxo-6,9-dihydro-1H-purin-7-ium formation per 5 million cells at 150 uM after 12 hrs by LC-MS/MS analysis. It is filed as cell-based. A digest of the protocol: (§2)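 Mantle cell lymphoma cells (five million) grown in RPMI with 10% FBS, penicillin/streptomycin and L-glutamine at 37 °C, 5% CO2, then exposed to 150 µM compound for 12 h at 37 °C. Washed with ice-cold PBS, pellet extracted in MeOH/NH4OAc (60:40) with 80 fmol internal standards, three liquid-N2 freeze–thaw cycles, filtered, dried, redissolved in 20 mM HEPES pH 7.2. Analysed by LC-MS/MS against a standard curve.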

A short description of data set [4]: (§3) Antiproliferative activity against human Mino cells preincubated for 48 hrs followed by thymidine addition measure after 16 hrs by Thymidine incorporation assay. It is filed as functional, cell-based. A digest of the protocol: as §1
The test system of data set [5] is Mino. The data set is described as §3. It is filed as functional, cell-based. A digest of the protocol:
as §1

The nature of data set [6]: Antiproliferative activity against human Mino cells at 200 uM preincubated for 48 hrs followed by thymidine addition measure after 16 hrs by Thymidine incorporation assay. It counts as functional. The essentials:
as §1
Background: Dividing cells build labelled thymidine or BrdU into new DNA.

The next data set concerns Granta-519. The data set can be described thus: Antiproliferative activity against human GRANTA-519 cells at 200 uM preincubated for 48 hrs followed by thymidine addition measure after 16 hrs by Thymidine incorporation assay. It counts as functional. The essentials: as §1
A short description of data set [7]: Antiproliferative activity against human Mino cells after 48 hrs by Annexin V/propidium iodide based flow cytometric analysis. It is filed as functional, cell-based. A digest of the protocol: (§4)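 MCL lines treated 48 h with compound re-added daily (alone or with co-drug; ibrutinib 25 µM), then survival assessed by Annexin V/PI flow cytometry.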
In general terms: In flow cytometry, cells or beads pass a laser one at a time.

Data set [8] has as its target Eukaryotic translation initiation factor 4E (Homo sapiens) (UniProt P06730). The data set can be described thus: Inhibition of eIF4E in human Mino cells assessed as down regulation of c-Myc protein expression after 48 hrs by Western blot method. It counts as cell-based. The essentials:
(§5)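 MCL lines treated 48 h with compound; protein quantified and Western blotted with eIF4E, eIF4G, actin, c-Myc and Bcl-2 antibodies.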

Data set [9] has the same target. The data set can be described thus: Inhibition of eIF4E in human Mino cells assessed as increase in p27 protein expression after 48 hrs by Western blot method. It is filed as cell-based. The essentials: as §5
On the technique in general: Immunoblotting shows a protein as a band on a membrane.

Data set [10] has the same target. The data set can be described thus: Inhibition of eIF4E in human Mino cells assessed as down regulation of Bcl-2 expression at 50 to 200 uM after 48 hrs by Western blot method. It counts as cell-based. The essentials:
as §5

The target is the same in data set [11]. The data set can be described thus: Inhibition of eIF4E in human Mino cells assessed as down regulation of c-Myc mRNA expression at 100 uM by RT-PCR based RNA Immunoprecipitation. It counts as cell-based. The essentials: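 RNA-immunoprecipitation on Mino cells with a RNA-binding protein immunoprecipitation kit.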
The target is the same in data set [12]. The data set can be described thus: Inhibition of eIF4E in human Mino cells assessed as potentiation of doxorobucin induced antiproliferation at 100 uM preincubated for 48 hrs followed by thymidine addition measure after 16 hrs by Thymidine incorporation assay. It counts as cell-based. The essentials: as §1
Data set [13] has as its target T1, Adenosine 5'-monophosphoramidase HINT1. The data set can be described thus: Prodrug activation in human Z138 cells assessed as hint1-mediated 2-amino-7-(2-(4-chlorophenoxy)ethyl)-9-((2R,3R,4S,5R)-3,4-dihydroxy-5-(phosphonooxymethyl)tetrahydrofuran-2-yl)-6-oxo-6,9-dihydro-1H-purin-7-ium formation per 5 million cells at 150 uM after 12 hrs by LC-MS/MS analysis relative to 9-((2R,3R,4S,5R)-5-(((((2-(1H-Indol-3-yl)ethyl)amino)-(hydroxy)phosphoryl)oxy)methyl)-3,4-dihydroxytetrahydrofuran-2-yl)-2-amino-7-(2-(4-chlorophenoxy)ethyl)-6-oxo-6,9-dihydro-1H-purin-7-ium. It is filed as cell-based. A digest of the protocol:
as §2

Data set [14] has the same target. The data set can be described thus: Prodrug activation in human GRANTA-519 cells assessed as hint1-mediated 2-amino-7-(2-(4-chlorophenoxy)ethyl)-9-((2R,3R,4S,5R)-3,4-dihydroxy-5-(phosphonooxymethyl)tetrahydrofuran-2-yl)-6-oxo-6,9-dihydro-1H-purin-7-ium formation per 5 million cells at 150 uM after 12 hrs by LC-MS/MS analysis relative to 9-((2R,3R,4S,5R)-5-(((((2-(1H-Indol-3-yl)ethyl)amino)-(hydroxy)phosphoryl)oxy)methyl)-3,4-dihydroxytetrahydrofuran-2-yl)-2-amino-7-(2-(4-chlorophenoxy)ethyl)-6-oxo-6,9-dihydro-1H-purin-7-ium. It counts as cell-based. The essentials:
as §2

Data set [15] in a line: AUC (0 to 8 hrs) in Sprague-Dawley rat plasma at 25 mg/kg, po by LC-MS/MS analysis. It is filed as ADME, organism-based. Further details: time < 8 hr, dose 25 mg/kg, route oral. A digest of the protocol:
(§6)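 Female Sprague-Dawley rats (250-274 g, n=3, catheterized femoral/jugular veins) dosed once p.o. by gavage (25 mg/kg) then, after a 3-day washout, i.v. (2.5 mg/kg). Formulation: 10 mg/mL in 0.5% aqueous CMC with 5% DMSO. Serial blood draws to 480 min into K2EDTA; plasma protein-precipitated with acetonitrile plus internal standards; LC-MS/MS (positive MRM); non-compartmental PK; %F from dose-normalized AUC per rat.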

The nature of data set [16]: AUC (0 to 8 hrs) in Sprague-Dawley rat plasma at 2.5 mg/kg, iv by LC-MS/MS analysis. It is filed as ADME, organism-based. The arrangement: time < 8 hr, dose 2.5 mg/kg, route intravenous. The essentials:
as §6

A short description of data set [17]: Half life in Sprague-Dawley rat at 2.5 mg/kg, iv by LC-MS/MS analysis. It is filed as ADME, organism-based. Particulars: in vivo. The essentials: as §6
Data set [18] deals with Rattus norvegicus. The data set can be described thus: AUC (0 to 8 hrs) in Sprague-Dawley rat plasma assessed as 9-((2R,3R,4S,5R)-5-(((((2-(1H-Indol-3-yl)ethyl)amino)-(hydroxy)phosphoryl)oxy)methyl)-3,4-dihydroxytetrahydrofuran-2-yl)-2-amino-7-(2-(4-chlorophenoxy)ethyl)-6-oxo-6,9-dihydro-1H-purin-7-ium at 25 mg/kg, po by LC-MS/MS analysis. It is filed as ADME, organism-based. The arrangement: time < 8 hr, dose 25 mg/kg, route oral. Particulars: in vivo. A digest of the protocol:
as §6

Data set [19] relates to Rattus norvegicus. The data set can be described thus: AUC (0 to 8 hrs) in Sprague-Dawley rat plasma assessed as 9-((2R,3R,4S,5R)-5-(((((2-(1H-Indol-3-yl)ethyl)amino)-(hydroxy)phosphoryl)oxy)methyl)-3,4-dihydroxytetrahydrofuran-2-yl)-2-amino-7-(2-(4-chlorophenoxy)ethyl)-6-oxo-6,9-dihydro-1H-purin-7-ium at 2.5 mg/kg, iv by LC-MS/MS analysis. The arrangement: time < 8 hr, dose 2.5 mg/kg, route intravenous. Particulars: in vivo. It counts as ADME, organism-based. The essentials: as §6

A short description of data set [20]: Cmax in Sprague-Dawley rat at 25 mg/kg, po measured at 30 mins post dose by LC-MS/MS analysis. The settings on record: in vivo. Further details: dose 25 mg/kg, route oral. It is filed as ADME, organism-based. The essentials:
as §6

The nature of data set [21]: Cytotoxicity against human Mino cells assessed as reduction in cell survival at 100 uM after 48 hrs in presence of dexamethasone by Annexin V/propidium iodide based flow cytometric analysis. A digest of the protocol: as §4

Eukaryotic translation initiation factor 4E (Homo sapiens), sequence (P06730 whole entry): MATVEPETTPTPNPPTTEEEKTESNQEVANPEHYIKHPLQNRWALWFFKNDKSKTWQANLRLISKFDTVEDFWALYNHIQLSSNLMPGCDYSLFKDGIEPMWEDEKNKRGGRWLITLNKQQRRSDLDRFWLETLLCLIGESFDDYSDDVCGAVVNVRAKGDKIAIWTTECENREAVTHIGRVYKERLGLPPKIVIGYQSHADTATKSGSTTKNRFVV
T1 sequence (P49773 whole entry): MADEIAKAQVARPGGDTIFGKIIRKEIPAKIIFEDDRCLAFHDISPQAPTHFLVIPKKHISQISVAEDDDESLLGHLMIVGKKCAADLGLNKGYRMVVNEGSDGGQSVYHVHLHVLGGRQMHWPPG

As usually defined, the half-life is the time in which the quantity being followed falls by half. What is called IC50 is the midpoint of a concentration-inhibition curve. The low end stands for greater potency in that assay, the high end for weaker potency in that assay. The term AUC(0-t) denotes the area under the concentration-time curve up to a stated or last time point. As usually defined, the AUC is concentration integrated over time. As usually defined, the Cmax is the maximum level reached in the sampled fluid or tissue. On to `CSCCOP(=O)(NCCc1c[nH]c2ccccc12)OC[C@H]1O[C@@H](n2c[n+](CCOc3ccc(Cl)cc3)c3c(=O)[nH]c(N)nc32)[C@H](O)[C@@H]1O` (some centres not stated), for which the outcome in the data set on Mino [1] was Active. In data set [2], this compound had a half-life at 80 µM of 300 min. Moreover, the Drug metabolism in data set [3] is given as 218 pmol. In addition, the IC50 in data set [4] was 50 µM; in data set [7] it was more than 200 µM. Besides, the Activity result with Mino [5] was “Dose-dependent effect”; in data set [6], 100%; with Granta-519, 100%; in [21], “Toxic”. Moreover, the inhibition entry in [8] and in data set [9] was “Dose-dependent effect” each time. The inhibition entry in data set [10] and in data set [11] was “inactive” in each case. Moreover, the inhibition entry in data set [12] is “Active”. For the same compound, the “fold change (FC)” value was found to be 520 in data set [13] and 1.9 in data set [14]. In addition, the AUC(0-t) at 8 h in data set [15] was 28.3 ng·h/mL; in data set [16], 23.3 ng·h/mL. In addition, the half-life in data set [17] stood at 79 min. For the same compound, the AUC in the data set with Rattus norvegicus [18] was 2.6 µg·min/mL; in the data set with Rattus norvegicus [19] it was 0.5 µg·min/mL. Besides, the concentration in [20] peaked (Cmax) at 5 ng/mL.
